The target of series [1] is T1, Alkaline phosphatase, tissue-nonspecific isozyme (Homo sapiens, UniProt P05186).
T1 sequence (P05186 whole entry): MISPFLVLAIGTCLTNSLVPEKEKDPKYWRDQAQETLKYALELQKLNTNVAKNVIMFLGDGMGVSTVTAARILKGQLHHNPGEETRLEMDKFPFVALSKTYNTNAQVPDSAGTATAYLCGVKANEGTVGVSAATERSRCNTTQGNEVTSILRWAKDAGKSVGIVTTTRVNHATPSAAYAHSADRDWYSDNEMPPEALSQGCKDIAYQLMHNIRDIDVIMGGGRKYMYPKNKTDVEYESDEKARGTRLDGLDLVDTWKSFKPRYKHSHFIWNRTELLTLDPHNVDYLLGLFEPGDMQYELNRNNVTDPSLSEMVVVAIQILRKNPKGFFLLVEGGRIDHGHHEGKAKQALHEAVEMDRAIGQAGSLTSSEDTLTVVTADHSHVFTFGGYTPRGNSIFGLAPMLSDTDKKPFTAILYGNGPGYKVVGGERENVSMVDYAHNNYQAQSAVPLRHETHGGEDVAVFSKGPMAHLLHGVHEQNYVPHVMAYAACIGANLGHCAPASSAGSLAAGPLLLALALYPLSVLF
The series can be described thus: Inhibition of TNAP transfected in african green monkey COS1 cells by luminescent assay.

Series [2] can be described thus: Solubility at pH 7.4 by direct UV method. It is filed as physicochemical. Particulars: buffer. A digest of the protocol: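 Direct UV kinetic solubility in aqueous buffer at pH 7.4, in duplicate. Samples held at room temperature for at least 18 h, then filtered to remove precipitate. UV absorbance (250-498 nm) compared with spectra of precipitation-free reference solutions.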

For series [3], the target named is T2, Ectonucleotide pyrophosphatase/phosphodiesterase family member 1 (Homo sapiens) (UniProt P22413).
T2 sequence (whole entry): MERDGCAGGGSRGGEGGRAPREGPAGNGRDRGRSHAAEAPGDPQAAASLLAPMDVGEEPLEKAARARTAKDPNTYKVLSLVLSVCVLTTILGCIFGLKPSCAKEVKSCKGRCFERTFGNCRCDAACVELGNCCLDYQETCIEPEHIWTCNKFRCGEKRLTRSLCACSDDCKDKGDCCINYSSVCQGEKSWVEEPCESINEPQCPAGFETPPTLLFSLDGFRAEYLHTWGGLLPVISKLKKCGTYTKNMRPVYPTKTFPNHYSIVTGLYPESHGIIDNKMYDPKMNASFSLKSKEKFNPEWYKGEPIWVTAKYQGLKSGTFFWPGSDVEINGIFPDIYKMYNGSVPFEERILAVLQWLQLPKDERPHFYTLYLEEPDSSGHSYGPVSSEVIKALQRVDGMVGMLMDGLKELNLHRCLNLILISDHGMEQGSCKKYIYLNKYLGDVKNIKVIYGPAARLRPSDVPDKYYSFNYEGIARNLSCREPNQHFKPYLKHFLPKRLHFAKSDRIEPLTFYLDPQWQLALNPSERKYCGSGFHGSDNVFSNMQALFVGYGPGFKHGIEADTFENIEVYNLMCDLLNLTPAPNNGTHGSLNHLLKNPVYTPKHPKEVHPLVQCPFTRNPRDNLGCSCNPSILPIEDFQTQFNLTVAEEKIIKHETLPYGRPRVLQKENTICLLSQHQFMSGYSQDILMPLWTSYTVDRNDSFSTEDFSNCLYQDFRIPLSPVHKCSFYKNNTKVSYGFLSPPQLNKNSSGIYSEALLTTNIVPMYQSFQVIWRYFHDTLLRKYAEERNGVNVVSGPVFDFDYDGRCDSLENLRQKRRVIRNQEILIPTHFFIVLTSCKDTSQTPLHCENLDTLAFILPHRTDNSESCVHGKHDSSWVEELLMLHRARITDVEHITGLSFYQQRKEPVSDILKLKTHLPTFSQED
Description: Inhibition of NPP1. Particulars: concentration not given here. A digest of the protocol:
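NPP1 activity with 5 mM pNP-TMP in 50 mM Tris pH 7.4 or 100 mM Tris pH 8.9 with 2 mM MgCl2 at 37 °C. Reaction started with enzyme and stopped with 1 M NaOH at set times. p-Nitrophenolate read at 410 nm, in triplicate, with no-enzyme controls. Inhibitor tested at 10 μM final.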

Series [4] can be described thus: Permeability by PAMPA assay. It is filed as ADME.
Series [5] in a line: Metabolic stability in rat liver microsomes after 30 mins. Particulars: read-out: Stability. It is filed as ADME, Microsome. A digest of the protocol: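 Compounds incubated in triplicate with pooled rat liver microsomes plus NADPH at 37 °C for 30 min. Reported as percent remaining.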
The nature of series [6]: Cmax in rat at 4.13 mg/kg, sc. It is filed as ADME, organism-based. Also noted: dose 4.13 mg/kg, route subcutaneous. Particulars: in vivo. A digest of the protocol: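 Rats dosed subcutaneously with 400 microliters of a […] solution (4.13 mg/kg) in 50% DMSO in normal saline. Blood drawn and frozen immediately, plasma kept at -20 °C. Compound quantified by LC-MS/MS (electrospray, C18 reverse-phase, water-acetonitrile gradient) against a 7-point calibration curve built from peak areas of serial dilutions.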

Series [7] in a line: Metabolic stability in rat plasma after 30 mins. The format is ADME, cell-free. Particulars: read-out: Stability. A digest of the protocol: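 Compounds incubated in fresh rat plasma at 37 °C for 30 min. Reported as percent remaining.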
The target in series [8] is T3, Phosphoethanolamine/phosphocholine phosphatase (Homo sapiens) (UniProt Q8TCT1).
T3 sequence (whole entry): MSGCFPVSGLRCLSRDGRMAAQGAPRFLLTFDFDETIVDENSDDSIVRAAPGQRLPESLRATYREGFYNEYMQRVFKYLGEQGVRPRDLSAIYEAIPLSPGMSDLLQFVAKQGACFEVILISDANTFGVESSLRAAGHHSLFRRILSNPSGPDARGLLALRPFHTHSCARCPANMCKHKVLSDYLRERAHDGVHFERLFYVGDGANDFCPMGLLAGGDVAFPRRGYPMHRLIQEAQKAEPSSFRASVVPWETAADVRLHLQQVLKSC
The series can be described thus: Inhibition of PHOSPHO1 assessed as inorganic phosphate release. Particulars: concentration not given here.

Series [9] deals with Intestinal-type alkaline phosphatase (Homo sapiens, UniProt P09923). The series can be described thus: Inhibition of IAP by luminescent assay.

Structures are written as SMILES. pIC50: −log10 of the molar value. Converted amounts (≈) assume the structure as drawn.

Chain of Intestinal-type alkaline phosphatase (P09923 whole entry): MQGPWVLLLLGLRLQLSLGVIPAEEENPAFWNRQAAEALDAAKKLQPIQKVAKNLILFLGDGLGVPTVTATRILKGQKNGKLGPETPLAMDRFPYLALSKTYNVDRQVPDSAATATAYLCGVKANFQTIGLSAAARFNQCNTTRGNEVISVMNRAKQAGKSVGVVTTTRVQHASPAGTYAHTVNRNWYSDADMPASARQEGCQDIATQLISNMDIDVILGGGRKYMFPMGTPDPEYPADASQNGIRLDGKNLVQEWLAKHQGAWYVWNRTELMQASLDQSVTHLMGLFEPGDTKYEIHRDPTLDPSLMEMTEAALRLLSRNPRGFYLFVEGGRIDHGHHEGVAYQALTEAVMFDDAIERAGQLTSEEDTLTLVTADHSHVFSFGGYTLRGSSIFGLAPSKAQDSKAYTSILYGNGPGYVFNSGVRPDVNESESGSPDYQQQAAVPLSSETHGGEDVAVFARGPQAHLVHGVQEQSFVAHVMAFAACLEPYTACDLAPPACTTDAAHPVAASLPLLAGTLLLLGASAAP

`CCOc1ccc(Cl)cc1S(=O)(=O)Nc1cccnc1` had a pIC50 in series [1] of 6.27.

As to `COc1ccc(OC)c(S(=O)(=O)Nc2ccc3ncccc3c2)c1`, in series [1], the pIC50 is < 5.00.

Regarding `COc1cc(S(=O)(=O)Nc2cccnc2)c(OC)cc1C`, the pIC50 in series [1] was 5.83.

Consider `CCOc1ccc(C)cc1S(=O)(=O)Nc1cccnc1`, for which the pIC50 in series [1] was 5.95.

The compound `COc1ccc(OC)c(S(=O)(=O)Nc2cnc3ccccc3c2)c1` came in with a solubility (kinetic) in series [2] of 138 µg/mL (≈ 401 µM). Besides, the inhibition in series [3] is < 9.5%; in series [8] it was < 7.4%. In [4], this compound gave a permeability of 58%. Moreover, the remaining at 0.5 h in series [5] was 78%; in series [7] it was 97%. The Cmax in series [6] is 1500 ng/mL. Moreover, the pIC50 in [9] is < 4.00.

In the case of `COc1cc(S(=O)(=O)Nc2cccnc2)c(OC)cc1Cl`, in series [1], the negative logarithm of the IC50 (pIC50) was 5.95.

`COc1ccc(C)cc1S(=O)(=O)Nc1cnc2ccccc2c1`: in series [2], the kinetic solubility is 71.6 µg/mL (≈ 218 µM). In addition, in [4], the permeability was 7%. Besides, the pIC50 in series [1] was 6.19. Further, the results for the remaining at 0.5 h in series [5] and in series [7] were 48% and 91%, respectively.

Turning to `COc1cc(C)c(C)cc1S(=O)(=O)Nc1cccnc1`, the negative-log IC50 (pIC50) in series [1] was 5.77.

Regarding `COc1ccc(C)cc1S(=O)(=O)Nc1cccnc1`, the kinetic solubility in [2] amounted to 28.5 µg/mL (≈ 102 µM). The permeability in series [4] came to 83%. The same compound gave a pIC50 in series [1] of 5.73. The remaining at 0.5 h was 39% in series [5] and 98% in series [7].

In turn, `COc1ccc(Br)cc1S(=O)(=O)Nc1cnc2ccccc2c1` yielded a solubility (kinetic) in series [2] of 37.9 µg/mL (≈ 96.4 µM). The compound also returned a permeability in series [4] of 54%. The values for the remaining at 0.5 h in [5] and in series [7] were 49% and 66%, respectively.

In turn, `COc1ccc(F)cc1S(=O)(=O)Nc1cccnc1` had a pIC50 in series [1] of 5.89.

`COc1ccc(OC)c(S(=O)(=O)Nc2ccc3ccccc3c2)c1`: the pIC50 in series [1] is < 5.00.

For the compound `COc1ccc(OC)c(S(=O)(=O)Nc2cccnc2)c1`, the pIC50 in [1] was 5.97.

Consider `COc1ccc(OC)c(NS(=O)(=O)c2cnc3ccccc3c2)c1`, for which the pIC50 in [1] was < 5.00.

Compound `COc1cc(C)c(Cl)cc1S(=O)(=O)Nc1cccnc1` gave a pIC50 in series [1] of 6.29.

As to `COc1ccc(OC)c(CNc2cnc3ccccc3c2)c1`, in [1], the pIC50 is < 5.00.

`CCOc1cc(C)c(Cl)cc1S(=O)(=O)Nc1cccnc1`: the pIC50 in series [1] was 6.16.

Turning to `COc1cccc(S(=O)(=O)Nc2cnc3ccccc3c2)c1`, the pIC50 in [1] was < 5.00.

In [2], `COc1cc([N+](=O)[O-])ccc1S(=O)(=O)Nc1cnc2ccccc2c1` came in with a kinetic solubility of 178 µg/mL (≈ 495 µM). Besides, the permeability in series [4] was 11%. For the same compound, in [1], the pIC50 is 6.13. In addition, the remaining at 0.5 h in series [5] stood at 56%; in series [7] it was 96%.

`COc1cc(S(=O)(=O)Nc2cccnc2)c(OC)cc1Br` showed a negative logarithm of the IC50 (pIC50) in series [1] of 5.81.

The compound `COc1cc([N+](=O)[O-])ccc1S(=O)(=O)Nc1cccnc1` yielded a kinetic solubility in series [2] of 1.1 µg/mL (≈ 3.56 µM). For the same compound, the permeability in series [4] came to 51%. The compound also gave a pIC50 in series [1] of 5.50. Further, the remaining at 0.5 h in [5] amounted to 68%; in series [7] it was 99%.
